Reference: ChEMBL document CHEMBL4689842, “EUbOPEN Chemogenomics Library wave 1” (2021)

System: HEK-293T
Assay: Multiplex assay against HEK293T;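 as to Population Tubulin-Different-Phenotype (%): share of the cells with healthy nuclei that show this phenotype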
Type: toxicity, cell-based
Conditions: human
Procedure, shortened: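 Live cells were stained at seeding with Hoechst33342, BioTracker Green Microtubule Cytoskeleton Dye, MitoTracker Red and Annexin V Alexa Fluor 680, then imaged on a CQ1 microscope at 37°C and 5% CO2 after compound addition. CellPathfinder machine-learning gating split cells into Hoechst high-intensity objects or normal cells. Normal cells were split into healthy, pyknosed or fragmented nuclei, and pyknosed cells into mitotic or apoptotic. Tubulin, mitochondrial-mass and membrane-permeability phenotypes are per cents of healthy-nucleus cells.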

[1] = 12 h, 1 µM, compound concentration 1 uM, replicate 1
[2] = 12 h, 1 µM, compound concentration 1 uM, replicate 2
[3] = 12 h, 10 µM, compound concentration 10 uM, replicate 1
[4] = 12 h, 10 µM, compound concentration 10 uM, replicate 2
[5] = 24 h, 1 µM, compound concentration 1 uM, replicate 1
[6] = 24 h, 1 µM, compound concentration 1 uM, replicate 2
[7] = 24 h, 10 µM, compound concentration 10 uM, replicate 1
[8] = 24 h, 10 µM, compound concentration 10 uM, replicate 2
[9] = 48 h, 1 µM, compound concentration 1 uM, replicate 1
[10] = 48 h, 1 µM, compound concentration 1 uM, replicate 2
[11] = 48 h, 10 µM, compound concentration 10 uM, replicate 1
[12] = 48 h, 10 µM, compound concentration 10 uM, replicate 2

## CC(C)CC(=O)Nc1[nH]nc2c1CN(C(=O)C1CCN(C)CC1)C2(C)C [PHA-793887]
[1]
  Population Apoptotic (%): 21%
  Population Fragmented Nuclei (%): 10%
  Population Healthy Nuclei (%): 72%
  Population Hoechst High Intensity Objects (%): 8%
  Population Membrane Permeable-Phenotype (%): 5%
  Population Mitochondria Different-Phenotype (%): 4%
  Population Mitotic Cells (%): 78%
  Population Normal (%): 91%
  Population Pyknosed Nuclei (%): 17%
  Population Tubulin-Different-Phenotype (%): 2%
  Total Cell Count: 604
[2]
  Population Apoptotic (%): 20%
  Population Fragmented Nuclei (%): 9%
  Population Healthy Nuclei (%): 87%
  Population Hoechst High Intensity Objects (%): 2%
  Population Membrane Permeable-Phenotype (%): 1%
  Population Mitochondria Different-Phenotype (%): 6%
  Population Mitotic Cells (%): 80%
  Population Normal (%): 97%
  Population Pyknosed Nuclei (%): 3%
  Population Tubulin-Different-Phenotype (%): 4%
  Total Cell Count: 1420
[3]
  Population Apoptotic (%): 21%
  Population Fragmented Nuclei (%): 13%
  Population Healthy Nuclei (%): 69%
  Population Hoechst High Intensity Objects (%): 12%
  Population Membrane Permeable-Phenotype (%): 2%
  Population Mitochondria Different-Phenotype (%): 7%
  Population Mitotic Cells (%): 78%
  Population Normal (%): 87%
  Population Pyknosed Nuclei (%): 16%
  Population Tubulin-Different-Phenotype (%): 3%
  Total Cell Count: 585
[4]
  Population Apoptotic (%): 25%
  Population Fragmented Nuclei (%): 7%
  Population Healthy Nuclei (%): 89%
  Population Hoechst High Intensity Objects (%): 5%
  Population Membrane Permeable-Phenotype (%): 0%
  Population Mitotic Cells (%): 74%
  Population Normal (%): 94%
  Population Pyknosed Nuclei (%): 2%
  Population Tubulin-Different-Phenotype (%): 2%
  Total Cell Count: 1190
[5]
  Population Apoptotic (%): 27%
  Population Fragmented Nuclei (%): 9%
  Population Healthy Nuclei (%): 81%
  Population Hoechst High Intensity Objects (%): 4%
  Population Membrane Permeable-Phenotype (%): 7%
  Population Mitochondria Different-Phenotype (%): 3%
  Population Mitotic Cells (%): 72%
  Population Normal (%): 95%
  Population Pyknosed Nuclei (%): 9%
  Population Tubulin-Different-Phenotype (%): 4%
  Total Cell Count: 638
[6]
  Population Apoptotic (%): 11%
  Population Fragmented Nuclei (%): 23%
  Population Healthy Nuclei (%): 72%
  Population Hoechst High Intensity Objects (%): 3%
  Population Membrane Permeable-Phenotype (%): 2%
  Population Mitochondria Different-Phenotype (%): 2%
  Population Mitotic Cells (%): 88%
  Population Normal (%): 96%
  Population Pyknosed Nuclei (%): 3%
  Population Tubulin-Different-Phenotype (%): 6%
  Total Cell Count: 1935
[7]
  Population Apoptotic (%): 25%
  Population Fragmented Nuclei (%): 13%
  Population Healthy Nuclei (%): 70%
  Population Hoechst High Intensity Objects (%): 15%
  Population Membrane Permeable-Phenotype (%): 4%
  Population Mitochondria Different-Phenotype (%): 7%
  Population Mitotic Cells (%): 75%
  Population Normal (%): 84%
  Population Pyknosed Nuclei (%): 15%
  Population Tubulin-Different-Phenotype (%): 8%
  Total Cell Count: 545
[8]
  Population Apoptotic (%): 36%
  Population Fragmented Nuclei (%): 11%
  Population Healthy Nuclei (%): 86%
  Population Hoechst High Intensity Objects (%): 4%
  Population Membrane Permeable-Phenotype (%): 1%
  Population Mitotic Cells (%): 63%
  Population Normal (%): 95%
  Population Pyknosed Nuclei (%): 2%
  Population Tubulin-Different-Phenotype (%): 4%
  Total Cell Count: 1297

## COC(=O)C1=C(C)NC(C)=C(C(=O)OCCCN2CCC(c3ccccc3)(c3ccccc3)CC2)[C@H]1c1cccc([N+](=O)[O-])c1 [NIGULDIPINE]
[1]
  Population Apoptotic (%): 86%
  Population Fragmented Nuclei (%): 7%
  Population Healthy Nuclei (%): 34%
  Population Hoechst High Intensity Objects (%): 9%
  Population Membrane Permeable-Phenotype (%): 2%
  Population Mitochondria Different-Phenotype (%): 98%
  Population Mitotic Cells (%): 13%
  Population Normal (%): 90%
  Population Pyknosed Nuclei (%): 58%
  Population Tubulin-Different-Phenotype (%): 97%
  Total Cell Count: 272
[2]
  Population Apoptotic (%): 91%
  Population Fragmented Nuclei (%): 5%
  Population Healthy Nuclei (%): 32%
  Population Hoechst High Intensity Objects (%): 5%
  Population Membrane Permeable-Phenotype (%): 1%
  Population Mitochondria Different-Phenotype (%): 100%
  Population Mitotic Cells (%): 8%
  Population Normal (%): 94%
  Population Pyknosed Nuclei (%): 62%
  Population Tubulin-Different-Phenotype (%): 98%
  Total Cell Count: 177
[3]
  Population Apoptotic (%): 81%
  Population Fragmented Nuclei (%): 18%
  Population Healthy Nuclei (%): 2%
  Population Hoechst High Intensity Objects (%): 15%
  Population Membrane Permeable-Phenotype (%): 0%
  Population Mitochondria Different-Phenotype (%): 66%
  Population Mitotic Cells (%): 18%
  Population Normal (%): 84%
  Population Pyknosed Nuclei (%): 79%
  Population Tubulin-Different-Phenotype (%): 66%
  Total Cell Count: 266
[4]
  Population Apoptotic (%): 63%
  Population Fragmented Nuclei (%): 6%
  Population Healthy Nuclei (%): 1%
  Population Hoechst High Intensity Objects (%): 7%
  Population Membrane Permeable-Phenotype (%): 66%
  Population Mitochondria Different-Phenotype (%): 0%
  Population Mitotic Cells (%): 36%
  Population Normal (%): 92%
  Population Pyknosed Nuclei (%): 91%
  Population Tubulin-Different-Phenotype (%): 33%
  Total Cell Count: 202
[5]
  Population Apoptotic (%): 86%
  Population Fragmented Nuclei (%): 7%
  Population Healthy Nuclei (%): 41%
  Population Hoechst High Intensity Objects (%): 11%
  Population Membrane Permeable-Phenotype (%): 0%
  Population Mitochondria Different-Phenotype (%): 99%
  Population Mitotic Cells (%): 13%
  Population Normal (%): 88%
  Population Pyknosed Nuclei (%): 50%
  Population Tubulin-Different-Phenotype (%): 97%
  Total Cell Count: 293
[6]
  Population Apoptotic (%): 95%
  Population Fragmented Nuclei (%): 6%
  Population Healthy Nuclei (%): 44%
  Population Hoechst High Intensity Objects (%): 3%
  Population Membrane Permeable-Phenotype (%): 1%
  Population Mitochondria Different-Phenotype (%): 100%
  Population Mitotic Cells (%): 4%
  Population Normal (%): 96%
  Population Pyknosed Nuclei (%): 49%
  Population Tubulin-Different-Phenotype (%): 98%
  Total Cell Count: 181
[7]
  Population Apoptotic (%): 88%
  Population Fragmented Nuclei (%): 20%
  Population Healthy Nuclei (%): 3%
  Population Hoechst High Intensity Objects (%): 12%
  Population Membrane Permeable-Phenotype (%): 11%
  Population Mitochondria Different-Phenotype (%): 66%
  Population Mitotic Cells (%): 11%
  Population Normal (%): 87%
  Population Pyknosed Nuclei (%): 75%
  Population Tubulin-Different-Phenotype (%): 77%
  Total Cell Count: 263
[8]
  Population Apoptotic (%): 79%
  Population Fragmented Nuclei (%): 4%
  Population Healthy Nuclei (%): 1%
  Population Hoechst High Intensity Objects (%): 6%
  Population Membrane Permeable-Phenotype (%): 50%
  Population Mitochondria Different-Phenotype (%): 0%
  Population Mitotic Cells (%): 20%
  Population Normal (%): 93%
  Population Pyknosed Nuclei (%): 94%
  Population Tubulin-Different-Phenotype (%): 0%
  Total Cell Count: 202
[9]
  Population Apoptotic (%): 85%
  Population Fragmented Nuclei (%): 9%
  Population Healthy Nuclei (%): 56%
  Population Hoechst High Intensity Objects (%): 9%
  Population Membrane Permeable-Phenotype (%): 0%
  Population Mitochondria Different-Phenotype (%): 99%
  Population Mitotic Cells (%): 14%
  Population Normal (%): 91%
  Population Pyknosed Nuclei (%): 34%
  Population Tubulin-Different-Phenotype (%): 96%
  Total Cell Count: 300
[10]
  Population Apoptotic (%): 97%
  Population Fragmented Nuclei (%): 6%
  Population Healthy Nuclei (%): 55%
  Population Hoechst High Intensity Objects (%): 8%
  Population Mitochondria Different-Phenotype (%): 98%
  Population Mitotic Cells (%): 2%
  Population Pyknosed Nuclei (%): 37%
  Population Tubulin-Different-Phenotype (%): 99%
  Total Cell Count: 203
[11]
  Population Fragmented Nuclei (%): 24%
  Population Healthy Nuclei (%): 3%
  Population Hoechst High Intensity Objects (%): 14%
  Population Membrane Permeable-Phenotype (%): 22%
  Population Mitochondria Different-Phenotype (%): 66%
  Population Normal (%): 85%
  Population Pyknosed Nuclei (%): 72%
  Population Tubulin-Different-Phenotype (%): 55%
  Total Cell Count: 283
[12]
  Population Apoptotic (%): 93%
  Population Fragmented Nuclei (%): 11%
  Population Healthy Nuclei (%): 6%
  Population Hoechst High Intensity Objects (%): 5%
  Population Membrane Permeable-Phenotype (%): 41%
  Population Mitochondria Different-Phenotype (%): 75%
  Population Mitotic Cells (%): 6%
  Population Normal (%): 94%
  Population Pyknosed Nuclei (%): 82%
  Population Tubulin-Different-Phenotype (%): 66%
  Total Cell Count: 201
